This is an account of results in ChEMBL document CHEMBL1138753, “Synthesis and biological activity of analogues of the antimicrotubule agent N,beta,beta-trimethyl-L-phenylalanyl-N(1)-[(1S,2E)-3-carboxy-1-isopropylbut-2-enyl]- N(1),3-dimethyl-L-valinamide (HTI-286)” (J Med Chem, 2004).

pIC50, pKd: −log10 of the molar value.

Usually inhibition stands for how much of the control response was suppressed. As a reminder, the pIC50 is the negative decadic logarithm of the IC50, by convention in mol/L. A higher pIC50 goes with a low IC50. For orientation: MTD means the largest dose that counted as tolerated. What is called pKd is the Kd on a negative log10 scale, so that one unit is a factor of ten.

The target of assay [1] is T1, Tubulin beta-1 chain (Homo sapiens, UniProt Q9H4B7). Briefly: Percent inhibition of tubulin polymerization at 0.3 uM concentration. It counts as functional.
Assay [2] concerns HCT-15. The experiment in a line: Inhibitory concentration against HCT-15 cells was evaluated. Type of assay: functional, cell-based. Conditions: Homo sapiens. In outline:
(§1)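 Cytotoxicity panel covered tumor lines differing in P-glycoprotein expression. Lox melanoma and KM20 have none; NCI-H1299, HCT-15 and S1 express it. Result is the average IC50 (nM) ± SEM.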

Assay [3] deals with T1, Tubulin beta-1 chain. Briefly: Binding affinity towards tubulin; d = weak binding.
The test system of assay [4] is KB. The experiment in a line: Concentration required to inhibit tumor cell growth in KB-8-5 cells. It counts as functional, cell-based, Homo sapiens. Conditions: Homo sapiens, KB. The essentials: (§2)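 Cytotoxicity was measured in paclitaxel-sensitive KB-3-1 cells and in KB-8-5 and KB-V1 cells, which express moderate and high P-glycoprotein respectively. Result is the average IC50 (nM) ± SEM; SEM is omitted where it is below 10% of the average.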

Assay [5] relates to KB. Briefly: Concentration required to inhibit tumor cell growth in KB-V1 cells. The settings on record: Homo sapiens. It counts as functional, cell-based. In outline: as §2
In assay [6] the test system is NCI-H1299. The experiment in a line: Inhibitory concentration against NCI-H1299 cells was evaluated. Type of assay: functional, cell-based. The settings on record: Homo sapiens. In outline:
as §1

A short description of assay [7]: Concentration required to inhibit tumor cell growth in KB-3-1 cells. The settings on record: Homo sapiens, KB 3-1. Type of assay: functional, cell-based, Homo sapiens. In outline: as §2
Assay [8] concerns LOX IMVI. The experiment in a line: Inhibitory concentration against Lox melanoma cells. Type of assay: functional, cell-based. Conditions: Homo sapiens. The essentials:
as §1

Assay [9] in a line: Inhibitory concentration against S1 cells was evaluated. It counts as functional, cell-based. The essentials:
as §1

The test system of assay [10] is Mus musculus. Briefly: Minimum effective dose was evaluated in lox melanoma human tumor graft model in athymic mice when administered intravenously. Conditions: iv, read-out: MED.
Assay [11] has as its system Mus musculus. The experiment in a line: Minimum tolerated dose was evaluated in lox melanoma human tumor graft model in athymic mice when administered intravenously.
For assay [12], the target named is T1, Tubulin beta-1 chain. The experiment in a line: Binding affinity towards tubulin.
The subject of assay [13] is KB 3-1. The experiment in a line: Inhibitory concentration against KB-3-1 cells was evaluated. It counts as functional, cell-based. Conditions: Homo sapiens. The essentials: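 Cytotoxicity was measured in paclitaxel-sensitive KB-3-1 human carcinoma cells. The value is the average IC50 in nM ± SEM; where no SEM is given, it is under 10% of the average.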
A short description of assay [14]: Inhibitory concentration against KM20 cells was evaluated. Type of assay: functional, cell-based, Homo sapiens. The essentials:
as §1

Assay [15] has as its target T1, Tubulin beta-1 chain. Briefly: Binding affinity towards tubulin; e = no evidence for binding.

T1 sequence (Q9H4B7 whole entry): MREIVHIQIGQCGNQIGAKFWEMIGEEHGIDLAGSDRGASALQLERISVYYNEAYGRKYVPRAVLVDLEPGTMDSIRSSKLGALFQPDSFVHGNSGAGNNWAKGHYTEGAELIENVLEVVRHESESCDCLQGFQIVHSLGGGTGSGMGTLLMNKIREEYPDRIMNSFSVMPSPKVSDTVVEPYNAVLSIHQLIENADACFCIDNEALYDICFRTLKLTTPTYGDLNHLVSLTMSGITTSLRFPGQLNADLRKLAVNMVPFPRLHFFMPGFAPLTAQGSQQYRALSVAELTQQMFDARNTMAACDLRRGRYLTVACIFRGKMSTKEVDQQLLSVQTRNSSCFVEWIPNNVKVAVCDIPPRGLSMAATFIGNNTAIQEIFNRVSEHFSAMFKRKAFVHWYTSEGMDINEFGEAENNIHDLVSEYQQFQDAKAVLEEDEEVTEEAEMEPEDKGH

In assay [1], `CN[C@@H](C(=O)N[C@H](C(=O)N(C)[C@H](/C=C(\C)C(=O)O)C(C)C)C(C)(C)C)C(C)(C)c1ccccc1` (single isomer, unassigned) displayed an inhibition of 91%. For the same compound, the pIC50 in assay [2] was 7.24; in assay [4], 7.41; in assay [5] it was 6.06; in assay [6] it was 7.10; in assay [7], 7.55; in [8], 7.43. For the same compound, the Kd entry in assay [3] is reported as “Weak binding”.

The compound `CN[C@H](C(=O)N[C@H](C(=O)N(C)[C@H](/C=C(\C)C(=O)O)C(C)C)C(C)(C)C)C(C)(C)c1ccc(OC)cc1` gave an inhibition in [1] of 91%. The negative-log IC50 (pIC50) was 8.14 in [9]; 8.16 in assay [2]; 8.39 in assay [4]; 6.84 in [5]; 8.00 in [6]; 8.85 in assay [7]. This compound also gave a pIC50 in assay [8] of 8.96. Besides, in assay [10], the minimal effective dose came out at 0.1 mg/kg. The compound further gave an MTD in assay [11] of 1.6 mg/kg. The negative-log Kd (pKd) in [12] is 6.15.

In the case of `CC(=O)O[C@H]1C(=O)[C@@]2(C)[C@H]([C@H](OC(=O)c3ccccc3)[C@]3(O)C[C@H](OC(=O)[C@H](O)[C@@H](NC(=O)c4ccccc4)c4ccccc4)C(C)=C1C3(C)C)[C@]1(OC(C)=O)CO[C@@H]1C[C@@H]2O` [PACLITAXEL], the pIC50 in assay [9] is 7.04; in [2], 6.36; in assay [13], 8.41; in [6], 7.42; in assay [8] it was 7.76; in assay [14] it was 8.05.

In turn, `C/C(=C\[C@H](C(C)C)N(C)C(=O)[C@@H](NC(=O)[C@@H](C)C(C)(C)c1ccccc1)C(C)(C)C)C(=O)O` showed an inhibition in assay [1] of 94%. The pIC50 in assay [2] was 5.92; in assay [4] it was 6.19; in assay [5], below 5.52; in assay [6], 5.97; in assay [7], 6.25; in [8] it was 5.86. The Kd entry in [15] is reported as “No evidence for binding”.

Regarding `CN[C@H](C(=O)N[C@H](C(=O)N(C)[C@H](/C=C(\C)C(=O)O)C(C)C)C(C)(C)C)C(C)(C)c1ccccc1` [TALTOBULIN], the inhibition in [1] was found to be 88%. For the same compound, the pIC50 in assay [9] is 8.43; in [2] it was 8.38; in assay [5], 7.11; in assay [6] it was 8.17; in [8], 8.85; in assay [14] it was 8.74. Also, in assay [10], the minimal effective dose was found to be 0.2 mg/kg. In addition, the MTD in assay [11] is 1.6 mg/kg. In addition, the pKd in [12] is 6.59.
